From ChEMBL document CHEMBL5260840 (J Med Chem, 2019)
Activity calls are given as the source filed them. No cut-off for these calls is given here.

Legend:
Assay type in all cases: cell-based
[1] = biological target: T1, von Hippel-Lindau disease tumor suppressor/Bromodomain-containing protein 9 (Homo sapiens) (UniProt Q9H8M2+P40337); assay: PROTAC activity at VHL/BRD9 in human Ri-1 cells assessed as remaining BRD9 protein level at 10 nM incubated for 2 hrs by Western blot analysis relative to control
T1 sequence (P40337 whole entry, looked up): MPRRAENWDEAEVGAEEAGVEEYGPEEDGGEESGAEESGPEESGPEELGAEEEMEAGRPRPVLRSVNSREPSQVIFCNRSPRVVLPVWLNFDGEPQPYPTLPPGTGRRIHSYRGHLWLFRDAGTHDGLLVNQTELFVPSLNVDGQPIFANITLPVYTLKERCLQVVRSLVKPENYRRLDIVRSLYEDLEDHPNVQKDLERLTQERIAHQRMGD
T1 sequence (Q9H8M2 whole entry, looked up): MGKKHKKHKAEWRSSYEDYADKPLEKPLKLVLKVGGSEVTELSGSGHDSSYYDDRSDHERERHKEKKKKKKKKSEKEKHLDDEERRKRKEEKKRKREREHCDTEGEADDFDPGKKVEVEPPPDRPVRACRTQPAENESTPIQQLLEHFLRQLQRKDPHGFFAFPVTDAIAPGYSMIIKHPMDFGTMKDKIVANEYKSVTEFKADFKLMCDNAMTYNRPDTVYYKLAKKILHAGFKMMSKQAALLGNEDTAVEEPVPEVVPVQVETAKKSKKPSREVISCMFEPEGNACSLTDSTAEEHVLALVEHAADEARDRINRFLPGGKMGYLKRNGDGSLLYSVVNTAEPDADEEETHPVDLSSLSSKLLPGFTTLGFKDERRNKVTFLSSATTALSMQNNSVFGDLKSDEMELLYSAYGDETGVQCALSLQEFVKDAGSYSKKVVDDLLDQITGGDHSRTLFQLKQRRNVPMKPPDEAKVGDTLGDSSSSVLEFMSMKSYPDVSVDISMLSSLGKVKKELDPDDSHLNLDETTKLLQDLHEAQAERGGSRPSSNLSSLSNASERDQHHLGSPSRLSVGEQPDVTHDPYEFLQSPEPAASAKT
How it was run: (§1)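 Ri-1 cells exposed to compound for the stated time before harvest; BRD9, BRD7 and β-actin measured by Western blot, band intensities quantified and set against DMSO-treated control.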

[2] = biological target: T1, von Hippel-Lindau disease tumor suppressor/Bromodomain-containing protein 9 (Homo sapiens); assay: PROTAC activity at VHL/BRD9 in human Ri-1 cells assessed as remaining BRD9 protein level at 1 nM incubated for 8 hrs by Western blot analysis relative to control; how it was run: as §1
[3] = biological target: T2, von Hippel-Lindau disease tumor suppressor/Bromodomain-containing protein 7 (Homo sapiens) (UniProt Q9NPI1+P40337); assay: PROTAC activity at VHL/BRD7 in human Ri-1 cells assessed as remaining BRD7 protein level at 0.1 nM incubated for 8 hrs by Western blot analysis relative to control
T2 sequence (P40337 whole entry, looked up): as the sequence (P40337 whole entry, looked up) above
T2 sequence (Q9NPI1 whole entry, looked up): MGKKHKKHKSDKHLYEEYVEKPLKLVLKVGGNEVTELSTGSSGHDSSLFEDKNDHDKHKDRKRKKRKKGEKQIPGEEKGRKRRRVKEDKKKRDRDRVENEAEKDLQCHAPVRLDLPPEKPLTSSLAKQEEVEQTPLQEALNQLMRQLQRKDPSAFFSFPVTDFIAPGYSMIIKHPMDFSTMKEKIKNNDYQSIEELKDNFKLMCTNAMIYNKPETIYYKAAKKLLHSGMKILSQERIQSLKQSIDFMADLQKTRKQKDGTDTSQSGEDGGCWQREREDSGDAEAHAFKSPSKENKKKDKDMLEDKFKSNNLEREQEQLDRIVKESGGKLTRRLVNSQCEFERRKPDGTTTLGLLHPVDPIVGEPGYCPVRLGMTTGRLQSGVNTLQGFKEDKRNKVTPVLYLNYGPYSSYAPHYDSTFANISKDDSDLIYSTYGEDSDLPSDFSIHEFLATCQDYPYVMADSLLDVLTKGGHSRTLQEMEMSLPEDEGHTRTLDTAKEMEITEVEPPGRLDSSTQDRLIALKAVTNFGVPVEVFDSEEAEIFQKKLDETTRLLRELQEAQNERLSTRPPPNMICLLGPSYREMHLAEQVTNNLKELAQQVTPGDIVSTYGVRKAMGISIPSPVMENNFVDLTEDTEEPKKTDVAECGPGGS

[4] = biological target: T1, von Hippel-Lindau disease tumor suppressor/Bromodomain-containing protein 9 (Homo sapiens); assay: PROTAC activity at VHL/BRD9 in human Ri-1 cells assessed as remaining BRD9 protein level at 100 nM incubated for 2 hrs by Western blot analysis relative to control; how it was run: as §1
[5] = biological target: T1, von Hippel-Lindau disease tumor suppressor/Bromodomain-containing protein 9 (Homo sapiens); assay: PROTAC activity at VHL/BRD9 in human Ri-1 cells assessed as remaining BRD9 protein level at 10 nM incubated for 8 hrs by Western blot analysis relative to control; how it was run: as §1
[6] = biological target: T1, von Hippel-Lindau disease tumor suppressor/Bromodomain-containing protein 9 (Homo sapiens); assay: PROTAC activity at VHL/BRD9 in human Ri-1 cells assessed as remaining BRD9 protein level at 10000 nM incubated for 2 hrs by Western blot analysis relative to control; how it was run: as §1
[7] = biological target: T1, von Hippel-Lindau disease tumor suppressor/Bromodomain-containing protein 9 (Homo sapiens); assay: PROTAC activity at VHL/BRD9 in human Ri-1 cells assessed as remaining BRD9 protein level at 1 nM incubated for 2 hrs by Western blot analysis relative to control; how it was run: as §1
[8] = biological target: T1, von Hippel-Lindau disease tumor suppressor/Bromodomain-containing protein 9 (Homo sapiens); assay: PROTAC activity at VHL/BRD9 in human Ri-1 cells assessed as remaining BRD9 protein level at 100 nM incubated for 8 hrs by Western blot analysis relative to control; how it was run: as §1
[9] = biological target: T2, von Hippel-Lindau disease tumor suppressor/Bromodomain-containing protein 7 (Homo sapiens); assay: PROTAC activity at VHL/BRD7 in human Ri-1 cells assessed as remaining BRD7 protein level at 1 uM incubated for 2 hrs by Western blot analysis relative to control
[10] = biological target: T2, von Hippel-Lindau disease tumor suppressor/Bromodomain-containing protein 7 (Homo sapiens); assay: PROTAC activity at VHL/BRD7 in human Ri-1 cells assessed as remaining BRD7 protein level at 10 nM incubated for 2 hrs by Western blot analysis relative to control
[11] = biological target: T2, von Hippel-Lindau disease tumor suppressor/Bromodomain-containing protein 7 (Homo sapiens); assay: PROTAC activity at VHL/BRD7 in human Ri-1 cells assessed as remaining BRD7 protein level at 100 nM incubated for 2 hrs by Western blot analysis relative to control; how it was run: as §1
[12] = biological target: T2, von Hippel-Lindau disease tumor suppressor/Bromodomain-containing protein 7 (Homo sapiens); assay: PROTAC activity at VHL/BRD7 in human Ri-1 cells assessed as remaining BRD7 protein level at 1 nM incubated for 2 hrs by Western blot analysis relative to control
[13] = biological target: T2, von Hippel-Lindau disease tumor suppressor/Bromodomain-containing protein 7 (Homo sapiens); assay: PROTAC activity at VHL/BRD7 in human Ri-1 cells assessed as remaining BRD7 protein level at 10 nM incubated for 8 hrs by Western blot analysis relative to control; how it was run: as §1
[14] = biological target: T2, von Hippel-Lindau disease tumor suppressor/Bromodomain-containing protein 7 (Homo sapiens); assay: PROTAC activity at VHL/BRD7 in human Ri-1 cells assessed as remaining BRD7 protein level at 100 nM incubated for 8 hrs by Western blot analysis relative to control; how it was run: as §1
[15] = biological target: T2, von Hippel-Lindau disease tumor suppressor/Bromodomain-containing protein 7 (Homo sapiens); assay: PROTAC activity at VHL/BRD7 in human HeLa cells assessed as remaining BRD7 protein level at 1 uM incubated for 4 hrs by Western blot analysis relative to control
[16] = biological target: T1, von Hippel-Lindau disease tumor suppressor/Bromodomain-containing protein 9 (Homo sapiens); assay: PROTAC activity at VHL/BRD9 in human Ri-1 cells assessed as remaining BRD9 protein level at 1 uM incubated for 8 hrs by Western blot analysis relative to control; how it was run: as §1
[17] = biological target: T2, von Hippel-Lindau disease tumor suppressor/Bromodomain-containing protein 7 (Homo sapiens); assay: PROTAC activity at VHL/BRD7 in human Ri-1 cells assessed as remaining BRD7 protein level at 1 uM incubated for 8 hrs by Western blot analysis relative to control
[18] = biological target: T2, von Hippel-Lindau disease tumor suppressor/Bromodomain-containing protein 7 (Homo sapiens); assay: PROTAC activity at VHL/BRD7 in human Ri-1 cells assessed as remaining BRD7 protein level at 1 nM incubated for 8 hrs by Western blot analysis relative to control
[19] = biological target: T1, von Hippel-Lindau disease tumor suppressor/Bromodomain-containing protein 9 (Homo sapiens); assay: PROTAC activity at VHL/BRD9 in human Ri-1 cells assessed as remaining BRD9 protein level at 0.1 nM incubated for 8 hrs by Western blot analysis relative to control; how it was run: as §1
[20] = biological target: T1, von Hippel-Lindau disease tumor suppressor/Bromodomain-containing protein 9 (Homo sapiens); assay: PROTAC activity at VHL/BRD9 in human Ri-1 cells assessed as remaining BRD9 protein level at 1 uM incubated for 2 hrs by Western blot analysis relative to control; how it was run: as §1
[21] = biological target: T2, von Hippel-Lindau disease tumor suppressor/Bromodomain-containing protein 7 (Homo sapiens); assay: PROTAC activity at VHL/BRD7 in human Ri-1 cells assessed as remaining BRD7 protein level at 10000 nM incubated for 2 hrs by Western blot analysis relative to control; how it was run: as §1
[22] = biological target: T3, DDB1- and CUL4-associated factor 15/Bromodomain-containing protein 9 (Homo sapiens) (UniProt Q9H8M2+Q66K64); assay: PROTAC activity at DCAF15/BRD9 in human HeLa cells assessed as remaining BRD9 protein level at 1 uM incubated for 4 hrs by Western blot analysis relative to control
T3 sequence (Q66K64 whole entry, looked up): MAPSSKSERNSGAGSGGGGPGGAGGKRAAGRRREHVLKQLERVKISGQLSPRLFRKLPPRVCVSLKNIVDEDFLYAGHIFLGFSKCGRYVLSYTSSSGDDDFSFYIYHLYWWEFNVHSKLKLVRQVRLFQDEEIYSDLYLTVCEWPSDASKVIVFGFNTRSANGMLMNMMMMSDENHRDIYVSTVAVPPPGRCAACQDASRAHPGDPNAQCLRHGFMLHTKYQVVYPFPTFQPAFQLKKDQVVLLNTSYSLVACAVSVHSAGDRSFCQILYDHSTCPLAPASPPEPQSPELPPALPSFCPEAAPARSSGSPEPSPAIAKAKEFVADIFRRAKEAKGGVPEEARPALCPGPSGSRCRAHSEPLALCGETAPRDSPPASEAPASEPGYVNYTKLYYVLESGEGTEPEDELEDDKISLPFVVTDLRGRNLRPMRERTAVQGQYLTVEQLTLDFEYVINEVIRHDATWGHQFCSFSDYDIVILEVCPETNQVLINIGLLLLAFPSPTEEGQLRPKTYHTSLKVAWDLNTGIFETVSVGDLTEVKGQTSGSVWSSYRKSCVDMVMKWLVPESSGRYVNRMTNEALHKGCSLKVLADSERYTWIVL
T3 sequence (Q9H8M2 whole entry, looked up): as the sequence (Q9H8M2 whole entry, looked up) above

[23] = biological target: T4, DDB1- and CUL4-associated factor 15/Bromodomain-containing protein 7 (Homo sapiens) (UniProt Q9NPI1+Q66K64); assay: PROTAC activity at DCAF15/BRD7 in human HeLa cells assessed as remaining BRD7 protein level at 1 uM incubated for 16 hrs by Western blot analysis relative to control
T4 sequence (Q66K64 whole entry, looked up): as the sequence (Q66K64 whole entry, looked up) above
T4 sequence (Q9NPI1 whole entry, looked up): as the sequence (Q9NPI1 whole entry, looked up) above

[24] = biological target: T3, DDB1- and CUL4-associated factor 15/Bromodomain-containing protein 9 (Homo sapiens); assay: PROTAC activity at DCAF15/BRD9 in human HeLa cells assessed as remaining BRD9 protein level at 1 uM incubated for 16 hrs by Western blot analysis relative to control
[25] = biological target: T4, DDB1- and CUL4-associated factor 15/Bromodomain-containing protein 7 (Homo sapiens); assay: PROTAC activity at DCAF15/BRD7 in human HeLa cells assessed as remaining BRD7 protein level at 1 uM incubated for 4 hrs by Western blot analysis relative to control
[26] = biological target: T2, von Hippel-Lindau disease tumor suppressor/Bromodomain-containing protein 7 (Homo sapiens); assay: PROTAC activity at VHL/BRD7 in human Ri-1 cells assessed as BRD7 protein degradation at 100 nM incubated for 4 hrs by Western blot analysis
[27] = biological target: T1, von Hippel-Lindau disease tumor suppressor/Bromodomain-containing protein 9 (Homo sapiens); assay: PROTAC activity at VHL/BRD9 in human Ri-1 cells assessed as BRD9 protein degradation at 100 nM incubated for 4 hrs by MS proteomics analysis
How it was run: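 RI-1 cells treated in triplicate with compound (100 nM) or DMSO for 4 h; whole-cell proteome quantified by MS (6273 proteins), fold change versus control with t-test P-values.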

[28] = biological target: T1, von Hippel-Lindau disease tumor suppressor/Bromodomain-containing protein 9 (Homo sapiens); assay: PROTAC activity at VHL/BRD9 in human Ri-1 cells assessed as BRD9 protein degradation at 100 nM incubated for 4 hrs by Western blot analysis; how it was run: as §1
[29] = biological target: T2, von Hippel-Lindau disease tumor suppressor/Bromodomain-containing protein 7 (Homo sapiens); assay: PROTAC activity at VHL/BRD7 in human Ri-1 cells assessed as BRD7 protein degradation at 100 nM incubated for 4 hrs by MS proteomics analysis

COc1cc(-c2cn(C)c(=O)c3cnccc23)cc(OC)c1CN1CCN(CCOCCOc2cc(-c3scnc3C)ccc2CNC(=O)[C@@H]2C[C@@H](O)CN2C(=O)[C@@H](NC(=O)C2(F)CC2)C(C)(C)C)CC1 gave an Activity [1] of 113%, an Activity [2] of 109% and an Activity [3] of 155%. For the same compound, the Activity [4] was 50%, the Activity [5] was 103% and the Activity [6] was 66%. For the same compound, the Activity [7] was 110%, the Activity [8] was 63% and the Activity [9] was 63%. It also gave an Activity [10] of 123%, an Activity [11] of 75% and an Activity [12] of 101%. It also gave an Activity [13] of 155%, an Activity [14] of 152% and an Activity [15] of 8%. For the same compound, the Activity [16] was 6%, the Activity [17] was 8% and the Activity [18] was 155%. For the same compound, the Activity [19] was 117%, the Activity [20] was 44% and the Activity [21] was 33%.

Compound COc1cc(-c2cn(C)c(=O)c3cnccc23)cc(OC)c1CN1CCN(CCOCCOCCOCCOCC(=O)NCc2ccc(S(=O)(=O)Nc3cccc4c(Cl)c[nH]c34)cc2)CC1 has an Activity [22] of 126%, an Activity [23] of 86% and an Activity [24] of 86%. It also gave an Activity [25] of 81%.

With COc1cc(-c2cn(C)c(=O)c3cnccc23)cc(OC)c1CN1CCN(CCCCCOc2cc(-c3scnc3C)ccc2CNC(=O)[C@@H]2C[C@H](O)CN2C(=O)[C@@H](NC(=O)C2(F)CC2)C(C)(C)C)CC1 the Activity [26] was “inactive”, the Activity [27] was “inactive” and the Activity [28] was “inactive”. The Activity [29] was “inactive”.
